According to ChEMBL document CHEMBL3804775, “Development of a Potent, Specific CDK8 Kinase Inhibitor Which Phenocopies CDK8/19 Knockout Cells” (ACS Med Chem Lett, 2016):
≈ marks a conversion by molar mass, not a printed value. Calls of active or inactive are those of the source. No cut-off for these calls is given here.

Tests used:
CDK8/Cyclin C = CDK8/Cyclin C (Homo sapiens, UniProt P49336); test: Inhibition of full length human recombinant His-tagged CDK8/Cyclin C expressed in baculovirus expression system by fluorescence polarization assay
Sequence of CDK8/Cyclin C (P49336 whole entry): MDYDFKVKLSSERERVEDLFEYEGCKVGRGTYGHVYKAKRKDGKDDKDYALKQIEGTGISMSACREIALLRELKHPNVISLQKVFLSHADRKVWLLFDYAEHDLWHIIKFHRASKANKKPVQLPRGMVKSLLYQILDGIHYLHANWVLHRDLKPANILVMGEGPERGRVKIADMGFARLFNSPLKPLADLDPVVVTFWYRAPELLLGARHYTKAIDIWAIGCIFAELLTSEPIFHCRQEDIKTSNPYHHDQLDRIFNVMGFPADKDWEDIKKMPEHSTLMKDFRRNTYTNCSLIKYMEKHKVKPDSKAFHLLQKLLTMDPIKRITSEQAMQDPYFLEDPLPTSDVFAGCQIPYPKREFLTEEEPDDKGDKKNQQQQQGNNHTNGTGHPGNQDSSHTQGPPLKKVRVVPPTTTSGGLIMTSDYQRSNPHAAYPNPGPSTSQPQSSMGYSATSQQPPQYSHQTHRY
Sequence of CDK8/Cyclin C (P24863 whole entry, further chain): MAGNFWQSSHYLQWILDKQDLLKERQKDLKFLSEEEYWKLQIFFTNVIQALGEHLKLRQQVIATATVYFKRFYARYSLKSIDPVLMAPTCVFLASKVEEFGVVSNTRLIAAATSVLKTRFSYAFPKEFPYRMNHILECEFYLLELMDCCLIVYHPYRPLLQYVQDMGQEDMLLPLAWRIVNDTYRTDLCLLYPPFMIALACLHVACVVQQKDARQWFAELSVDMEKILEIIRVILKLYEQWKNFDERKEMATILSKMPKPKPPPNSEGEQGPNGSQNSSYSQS

[1] = Permeability from apical to basolateral side in MDCK cells; format: ADME, cell-based, Canis lupus familiaris; details: dog, read-out: permeability
[2] = Antiproliferative activity against human HCT116 cells after 72 hrs by Celltiter-Glo reagent based assay in presence of 0.625% fetal bovine serum; format: functional, cell-based; details: HCT-116, 72 h
[3] = Antiproliferative activity against human HCT116 cells after 72 hrs by Celltiter-Glo reagent based assay in presence of 10% fetal bovine serum; format: functional, cell-based; details: HCT-116, 72 h
[4] = Plasma protein binding in rat; format: ADME, cell-free; details: read-out: PPB (converted)
[5] = Plasma protein binding in human; format: ADME, cell-free; details: read-out: PPB (converted)
[6] = Plasma protein binding in mouse; format: ADME, cell-free; details: read-out: PPB (converted)
CDK9/cyclin T1 = CDK9/cyclin T1 (Homo sapiens, UniProt P50750); test: Inhibition of full length human recombinant His-tagged CDK9/Cyclin T expressed in baculovirus expression system using Cdk7/9tide as substrate by adapta assay
Sequence of CDK9/cyclin T1 (O60563 whole entry): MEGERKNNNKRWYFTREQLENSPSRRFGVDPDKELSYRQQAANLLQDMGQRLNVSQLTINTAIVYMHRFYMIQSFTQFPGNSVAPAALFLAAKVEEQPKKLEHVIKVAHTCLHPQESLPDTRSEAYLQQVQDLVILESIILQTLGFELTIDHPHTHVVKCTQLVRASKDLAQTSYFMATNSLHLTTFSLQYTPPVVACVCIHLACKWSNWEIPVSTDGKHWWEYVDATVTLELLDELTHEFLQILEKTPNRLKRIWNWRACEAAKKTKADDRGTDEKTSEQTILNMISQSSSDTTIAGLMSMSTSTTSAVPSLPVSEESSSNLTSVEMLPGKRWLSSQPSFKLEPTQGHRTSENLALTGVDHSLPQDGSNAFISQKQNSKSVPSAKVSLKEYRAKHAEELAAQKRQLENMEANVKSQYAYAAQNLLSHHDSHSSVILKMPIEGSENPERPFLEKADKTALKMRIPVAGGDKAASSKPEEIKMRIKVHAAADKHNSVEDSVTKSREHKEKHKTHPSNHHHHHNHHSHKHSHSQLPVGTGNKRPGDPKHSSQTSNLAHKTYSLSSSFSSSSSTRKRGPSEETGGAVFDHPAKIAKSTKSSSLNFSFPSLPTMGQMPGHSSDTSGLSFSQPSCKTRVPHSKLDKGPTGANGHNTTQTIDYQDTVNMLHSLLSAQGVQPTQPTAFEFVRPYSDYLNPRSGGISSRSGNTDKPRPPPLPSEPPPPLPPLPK
Sequence of CDK9/cyclin T1 (P50750 whole entry): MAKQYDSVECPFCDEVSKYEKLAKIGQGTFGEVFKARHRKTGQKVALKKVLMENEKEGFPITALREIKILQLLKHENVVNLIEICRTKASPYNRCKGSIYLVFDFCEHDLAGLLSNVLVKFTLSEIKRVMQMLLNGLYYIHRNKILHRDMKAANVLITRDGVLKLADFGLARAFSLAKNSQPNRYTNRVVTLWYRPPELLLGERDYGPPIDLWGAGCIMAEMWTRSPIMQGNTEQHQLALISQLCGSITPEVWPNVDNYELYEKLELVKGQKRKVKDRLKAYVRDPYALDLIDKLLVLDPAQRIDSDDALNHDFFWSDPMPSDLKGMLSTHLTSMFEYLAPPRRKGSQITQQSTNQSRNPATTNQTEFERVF

[7] = Kinetic solubility in DMSO/phosphate buffered saline at pH 7.4 at 200 uM after 24 hrs by UHPLC based chemiluminescent nitrogen detection method; format: physicochemical; details: read-out: Kinetic_solubility
HCT-116 [8] = test: Antiproliferative activity against CDK8/CDK19 double knockout human HCT116 cells after 72 hrs by Celltiter-Glo reagent based assay; format: functional, cell-based
Procedure, shortened: (§1)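 HCT-116 CDK8 knockout and CDK8/CDK19 double knockout clones, derived from wild-type HCT-116, were incubated alongside the parent line with varying concentrations of compound. Cell viability was read at 72 h to give growth-inhibition curves.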

HCT-116 [9] = test: Antiproliferative activity against CDK8 knockout human HCT116 cells after 72 hrs by Celltiter-Glo reagent based assay; format: functional, cell-based; procedure, shortened: as §1
[10] = Ratio of EC50 for antiproliferative activity against human HCT116 cells after 72 hrs by Celltiter-Glo reagent based assay to IC50 for inhibition of full length human recombinant His-tagged CDK8/Cyclin C expressed in baculovirus expression system by fluorescence polarization assay; parameters: species or system HCT-116
[11] = target: T1, Homeodomain-interacting protein kinase 4 (Homo sapiens) (UniProt Q8NE63); test: Inhibition of full length human recombinant N-terminal GST-tagged HIPK4 expressed in baculovirus expression system using Ser/Thr peptide 18 substrate at 0.1 uM by Z-Lyte assay relative to control
T1 sequence (whole entry): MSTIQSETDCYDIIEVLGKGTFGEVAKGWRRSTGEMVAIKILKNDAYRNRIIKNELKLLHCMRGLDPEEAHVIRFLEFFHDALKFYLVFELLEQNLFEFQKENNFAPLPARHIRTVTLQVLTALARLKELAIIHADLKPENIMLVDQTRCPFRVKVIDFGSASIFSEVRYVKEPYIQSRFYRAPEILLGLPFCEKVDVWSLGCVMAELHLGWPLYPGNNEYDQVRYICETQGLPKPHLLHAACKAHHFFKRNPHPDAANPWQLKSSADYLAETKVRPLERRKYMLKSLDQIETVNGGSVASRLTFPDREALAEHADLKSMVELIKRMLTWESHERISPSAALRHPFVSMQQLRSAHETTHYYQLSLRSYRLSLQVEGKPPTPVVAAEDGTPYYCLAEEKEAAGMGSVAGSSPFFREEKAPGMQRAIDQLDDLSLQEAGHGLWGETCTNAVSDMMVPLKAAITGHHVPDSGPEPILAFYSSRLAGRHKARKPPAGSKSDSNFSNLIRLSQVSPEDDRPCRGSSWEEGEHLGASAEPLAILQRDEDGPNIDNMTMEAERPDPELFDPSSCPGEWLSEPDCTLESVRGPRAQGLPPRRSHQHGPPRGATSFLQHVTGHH
Procedure, shortened: (§2)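 Single-concentration screen at 0.1 μM within a 52-kinase selectivity panel, with percent inhibition reported for each kinase.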

[12] = target: PAS domain-containing serine/threonine-protein kinase (Homo sapiens) (UniProt Q96RG2); test: Inhibition of human recombinant GST-tagged PASK (879 to 1323 residues) expressed in baculovirus expression system at 0.1 uM relative to control
Sequence of PAS domain-containing serine/threonine-protein kinase (Homo sapiens) (Q96RG2 whole entry, the tested form may be a part): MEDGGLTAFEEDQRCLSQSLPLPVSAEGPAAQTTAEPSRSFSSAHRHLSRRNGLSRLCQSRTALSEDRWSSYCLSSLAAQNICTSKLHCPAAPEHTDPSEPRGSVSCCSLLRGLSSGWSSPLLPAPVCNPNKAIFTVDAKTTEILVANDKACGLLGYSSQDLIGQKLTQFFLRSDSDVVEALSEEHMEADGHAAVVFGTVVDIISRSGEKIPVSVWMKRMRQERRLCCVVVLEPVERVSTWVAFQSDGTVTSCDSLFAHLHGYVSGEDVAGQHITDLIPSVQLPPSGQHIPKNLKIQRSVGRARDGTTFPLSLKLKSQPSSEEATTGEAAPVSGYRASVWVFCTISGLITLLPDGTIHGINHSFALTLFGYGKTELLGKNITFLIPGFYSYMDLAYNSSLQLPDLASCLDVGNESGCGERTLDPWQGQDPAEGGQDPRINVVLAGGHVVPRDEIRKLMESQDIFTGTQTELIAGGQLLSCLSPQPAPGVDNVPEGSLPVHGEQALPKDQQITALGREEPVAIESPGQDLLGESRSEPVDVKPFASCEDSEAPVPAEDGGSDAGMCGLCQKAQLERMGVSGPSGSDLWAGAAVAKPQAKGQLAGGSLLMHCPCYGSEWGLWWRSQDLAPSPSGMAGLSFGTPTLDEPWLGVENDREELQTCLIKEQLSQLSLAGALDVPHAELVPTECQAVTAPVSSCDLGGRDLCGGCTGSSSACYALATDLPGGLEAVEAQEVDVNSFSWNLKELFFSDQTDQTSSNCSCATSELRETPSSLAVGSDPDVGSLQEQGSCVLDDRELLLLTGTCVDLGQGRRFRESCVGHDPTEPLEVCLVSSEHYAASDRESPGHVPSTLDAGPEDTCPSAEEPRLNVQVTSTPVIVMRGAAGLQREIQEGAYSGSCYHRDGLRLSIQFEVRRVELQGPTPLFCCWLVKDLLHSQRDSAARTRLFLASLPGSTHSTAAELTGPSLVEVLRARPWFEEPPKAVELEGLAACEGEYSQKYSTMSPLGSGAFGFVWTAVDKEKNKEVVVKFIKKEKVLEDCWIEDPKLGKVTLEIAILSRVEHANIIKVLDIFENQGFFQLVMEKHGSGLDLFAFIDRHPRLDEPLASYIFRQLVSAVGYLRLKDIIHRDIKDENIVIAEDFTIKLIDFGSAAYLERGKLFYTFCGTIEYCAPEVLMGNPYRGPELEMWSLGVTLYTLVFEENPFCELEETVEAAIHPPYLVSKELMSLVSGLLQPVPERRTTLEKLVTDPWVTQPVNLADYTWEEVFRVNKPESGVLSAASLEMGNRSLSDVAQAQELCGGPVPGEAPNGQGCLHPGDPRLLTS
Procedure, shortened: (§3)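 Single-point kinase selectivity screen at 0.1 μM compound across a panel of 52 kinases, recorded as percent inhibition for each kinase.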

[13] = target: Glycogen synthase kinase-3 alpha (Homo sapiens) (UniProt P49840); test: Inhibition of recombinant GSK3alpha (unknown origin) at 0.1 uM relative to control; procedure, shortened: as §2
Sequence of Glycogen synthase kinase-3 alpha (Homo sapiens) (P49840 2-483 limits assumed): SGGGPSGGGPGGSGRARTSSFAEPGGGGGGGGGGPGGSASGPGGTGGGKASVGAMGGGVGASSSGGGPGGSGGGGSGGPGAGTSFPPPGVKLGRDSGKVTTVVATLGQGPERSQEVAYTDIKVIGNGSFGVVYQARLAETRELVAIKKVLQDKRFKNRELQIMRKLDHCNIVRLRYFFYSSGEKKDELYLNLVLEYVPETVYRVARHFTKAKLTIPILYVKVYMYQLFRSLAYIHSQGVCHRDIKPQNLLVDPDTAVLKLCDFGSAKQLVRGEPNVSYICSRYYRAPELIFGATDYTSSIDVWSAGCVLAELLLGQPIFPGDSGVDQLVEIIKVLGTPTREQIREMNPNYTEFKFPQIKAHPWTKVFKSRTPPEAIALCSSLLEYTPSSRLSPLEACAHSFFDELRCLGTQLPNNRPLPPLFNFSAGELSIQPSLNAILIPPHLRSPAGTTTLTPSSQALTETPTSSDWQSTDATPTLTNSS

[14] = target: Serine/threonine-protein kinase Nek4 (Homo sapiens) (UniProt P51957); test: Inhibition of full length human recombinant GST-tagged NEK4 expressed in baculovirus expression system using Ser/Thr peptide 17 substrate at 0.1 uM by Z-Lyte assay relative to control; procedure, shortened: as §3
Sequence of Serine/threonine-protein kinase Nek4 (Homo sapiens) (P51957 whole entry, looked up): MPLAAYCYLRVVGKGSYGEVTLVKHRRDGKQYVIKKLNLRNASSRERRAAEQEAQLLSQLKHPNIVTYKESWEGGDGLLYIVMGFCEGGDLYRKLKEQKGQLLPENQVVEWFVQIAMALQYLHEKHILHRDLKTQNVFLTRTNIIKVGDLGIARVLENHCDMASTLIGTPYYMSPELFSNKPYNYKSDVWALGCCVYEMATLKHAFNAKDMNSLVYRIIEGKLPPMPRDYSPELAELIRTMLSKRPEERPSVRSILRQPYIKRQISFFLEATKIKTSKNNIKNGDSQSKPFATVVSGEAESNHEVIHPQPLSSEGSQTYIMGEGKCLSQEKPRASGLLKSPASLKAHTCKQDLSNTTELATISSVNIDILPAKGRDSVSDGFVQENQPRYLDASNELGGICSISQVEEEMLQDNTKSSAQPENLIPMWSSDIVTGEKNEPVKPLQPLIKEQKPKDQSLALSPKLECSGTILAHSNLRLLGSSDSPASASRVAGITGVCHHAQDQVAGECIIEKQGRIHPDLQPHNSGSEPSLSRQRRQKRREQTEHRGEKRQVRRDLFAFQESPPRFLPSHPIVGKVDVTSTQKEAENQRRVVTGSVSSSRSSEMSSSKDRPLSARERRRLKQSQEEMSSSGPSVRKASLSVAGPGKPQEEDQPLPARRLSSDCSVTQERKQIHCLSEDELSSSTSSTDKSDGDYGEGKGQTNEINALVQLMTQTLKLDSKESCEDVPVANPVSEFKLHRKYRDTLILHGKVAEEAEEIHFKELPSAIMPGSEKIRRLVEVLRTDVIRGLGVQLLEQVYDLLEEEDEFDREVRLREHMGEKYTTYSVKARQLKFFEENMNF

[15] = target: CDK9/cyclin T1 (Homo sapiens) (UniProt O60563+P50750); test: Inhibition of full length human recombinant His-tagged CDK9/Cyclin T expressed in baculovirus expression system using Cdk7/9tide as substrate at 0.1 uM by adapta assay relative to control; procedure, shortened: as §3

Compound	IC50 (CDK8/Cyclin C)	Papp A→B [1]	fraction unbound [4]	fraction unbound [5]	fraction unbound [6]	solubility kinetic at 24 h, 200 µM [7]	further results
CC(C)NC(=O)c1cc2c(Oc3ccc(Cl)cc3)cncc2s1	100 nM	–	–	–	–	–	–
CC(=O)Nc1ccc(Oc2cncc3sc(-c4nnn[nH]4)cc23)cc1	2 nM	0.8 ×10⁻⁶ cm/s	–	–	–	–	–
O=C(O)c1cc2c(Oc3ccc(Cl)cc3)cncc2s1	2.8 nM	–	0.003	0.002	0.003	–	EC50 [2]: > 10000 nM; EC50 [3]: > 10000 nM
FC(F)(F)Oc1ccc(Oc2cncc3sc(-c4nnn[nH]4)cc23)cc1	1.1 nM	24 ×10⁻⁶ cm/s	–	–	–	–	EC50 [2]: > 10000 nM; EC50 [3]: > 10000 nM
CNC(=O)c1cc2c(Oc3ccc(Cl)cc3)cncc2s1	8.2 nM	–	0.01	0.015	0.023	–	–
NC(=O)c1cc2c(Oc3ccc(Cl)cc3)cnc(N)c2s1	1.5 nM	–	0.023	0.0187	0.041	5.5 µM (≈ 1.76 µg/mL)	IC50 (CDK9/cyclin T1): 1100 nM; EC50 [2]: 5400 nM; Activity (HCT-116 [8]): Active; EC50 [3]: 6700 nM; Activity (HCT-116 [9]): Active; Ratio [10]: 1000
O=C(c1cc2c(Oc3ccc(Cl)cc3)cncc2s1)C1CC1	59 nM	–	–	–	–	–	–
NC(=O)c1ccc(Oc2cncc3sc(-c4nnn[nH]4)cc23)cc1	4.4 nM	0.7 ×10⁻⁶ cm/s	–	–	–	–	–
NC(=O)c1cc2c(Oc3ccc(Cl)cc3)cncc2s1	6.2 nM	–	–	–	–	6.3 µM (≈ 1.92 µg/mL)	IC50 (CDK9/cyclin T1): 2200 nM
NC(=O)c1cc2c(Oc3ccc(Cl)cc3)cnc(F)c2s1	16 nM	–	–	–	–	< 1 µM	–
O=C(NC1CC1)c1cc2c(Oc3ccc(Cl)cc3)cncc2s1	24 nM	–	0.007	0.008	0.009	–	–
NC(=O)c1cc2c(Oc3ccc(Cl)cc3)cnc(Cl)c2s1	11 nM	–	–	–	–	< 1 µM	–
CN1CC[C@H](c2c(O)cc(O)c3c(=O)cc(-c4ccccc4Cl)oc23)[C@H](O)C1 [ALVOCIDIB]	–	–	–	–	–	–	EC50 [3]: 34 nM
NC(=O)c1ccc(Oc2cncc3sc(C(N)=O)cc23)cc1	21 nM	–	0.232	0.227	0.217	7 µM (≈ 2.19 µg/mL)	–
c1ccc(Oc2cncc3sc(-c4nn[nH]n4)cc23)cc1	8.3 nM	4.1 ×10⁻⁶ cm/s	–	–	–	–	–
NC(=O)c1cc2c(Oc3ccc(OC(F)(F)F)cc3)cncc2s1	12 nM	–	0.032	0.021	0.028	< 1 µM	EC50 [2]: > 10000 nM; EC50 [3]: > 10000 nM
Cc1ncc(Oc2ccc(Cl)cc2)c2cc(C(N)=O)sc12	8 nM	–	0.008	0.007	0.012	10 µM (≈ 3.19 µg/mL)	EC50 [2]: 8700 nM; EC50 [3]: > 10000 nM; Ratio [10]: 1000

Compound	IC50 (CDK8/Cyclin C)	Papp A→B [1]	fraction unbound [4]	fraction unbound [5]	fraction unbound [6]	solubility kinetic at 24 h, 200 µM [7]	further results
COC(=O)c1cc2c(Oc3ccc(Cl)cc3)cncc2s1	62 nM	–	–	–	–	–	–
Fc1ccc(Oc2cncc3sc(-c4nnn[nH]4)cc23)cc1	5.5 nM	9.1 ×10⁻⁶ cm/s	–	–	–	–	–
CC(=O)Nc1ccc(Oc2cncc3sc(C(N)=O)cc23)cc1	29 nM	–	0.152	0.09	0.204	18 µM (≈ 5.89 µg/mL)	–
N#Cc1ccc(Oc2cncc3sc(C(N)=O)cc23)cc1	5.1 nM	–	0.127	0.153	0.109	8 µM (≈ 2.36 µg/mL)	–
Ic1ccc(Oc2cncc3sc(-c4nn[nH]n4)cc23)cc1	0.7 nM	24 ×10⁻⁶ cm/s	–	–	–	–	inhibition [11]: > 80%; inhibition [12]: > 50%; inhibition [13]: > 80%; inhibition [14]: > 30%; inhibition [15]: > 30%
Cc1ccc(Oc2cncc3sc(-c4nn[nH]n4)cc23)cc1	1.6 nM	12 ×10⁻⁶ cm/s	–	–	–	–	EC50 [2]: > 10000 nM; EC50 [3]: > 10000 nM
CNC(=O)c1cc2c(Oc3ccc(I)cc3)cncc2s1	5.3 nM	–	0.001	0.002	0.002	–	–
Clc1ccc(Oc2cncc3sc(-c4nnn[nH]4)cc23)cc1	1.1 nM	11 ×10⁻⁶ cm/s	–	–	–	–	EC50 [2]: > 10000 nM; EC50 [3]: > 10000 nM
NC(=O)c1ccc(-c2ccc(Oc3cncc4sc(-c5nn[nH]n5)cc34)cc2)cc1	3 nM	1.9 ×10⁻⁶ cm/s	–	–	–	–	inhibition [11]: > 80%; inhibition [12]: > 80%; inhibition [13]: > 80%; inhibition [14]: > 80%; inhibition [15]: > 50%
CCC(=O)c1cc2c(Oc3ccc(Cl)cc3)cncc2s1	29 nM	–	< 0.001	< 0.001	< 0.001	–	–
CCNC(=O)c1cc2c(Oc3ccc(Cl)cc3)cncc2s1	16 nM	–	–	–	–	–	–
Cc1ccc(Oc2cncc3sc(C(N)=O)cc23)cc1	6 nM	–	0.041	0.028	0.039	< 1 µM	–
CN(C)C(=O)c1cc2c(Oc3ccc(Cl)cc3)cncc2s1	75 nM	–	–	–	–	–	–
COc1ccc(Oc2cncc3sc(C(N)=O)cc23)cc1	25 nM	–	0.06	0.064	0.098	10 µM (≈ 3 µg/mL)	–
CC(=O)c1cc2c(Oc3ccc(Cl)cc3)cncc2s1	32 nM	–	0.002	0.003	0.003	–	–
N#Cc1ccc(Oc2cncc3sc(-c4nnn[nH]4)cc23)cc1	1 nM	2.5 ×10⁻⁶ cm/s	–	–	–	–	EC50 [2]: > 10000 nM; EC50 [3]: > 10000 nM
